# Assay results reported in article PMC4834512 (Innate Immunity, 2016).
# “And” between values parts separate entries of the source, which are not always exact repeats. Equal entries are not always repeated.
# What was measured:
# plasma proteins [1] = conditions: assumed value from the literature; cited from earlier work
# plasma proteins [2] = format: in vitro ADME, human
# Procedure, shortened: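 Fresh citrate-anticoagulated plasma from three donors was spiked with 1 µg/ml test compound. Aliquots were centrifuged (10,000 g, 20 min) through ultrafiltration membranes of 10, 30, 50 or 100 kDa MMCO, and filtrates were stored at −20℃. Drug in filtrates was measured by competitive ELISA (detection limit 1 ng/ml; samples diluted into 0–100 ng/ml range). Total protein was measured by automated analyser. The same filtration was run in 0.9% NaCl to check binding to the filter.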
# LPS from E. coli = test: LPS inactivation by PMB in plasma, LAL test; format: biochemical, Escherichia coli; conditions: 5 ng/ml LPS from E. coli, fresh human heparinized plasma, 60 min 37℃
# Procedure, shortened: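 Fresh human heparinized plasma spiked with E. coli LPS (5 or 0.5 ng/ml) was incubated with test compound at 0, 10, 100, 250, 500 and 1000 ng/ml for 60 min at 37℃ in pyrogen-free glass vials. Endotoxin activity was read by kinetic chromogenic LAL test. ENC50 is the concentration reducing activity by 50% relative to LPS-spiked plasma without test compound.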
substance,measurement,setting,value
Polymyxin B [PMB],Plasma protein binding of PMB,plasma proteins [1],up to 90%
same,PMB % of + control in filtrate,"plasma proteins [2]; 100 kDa MMCO, citrate plasma, 1 µg/ml PMB, ultrafiltration 10,000 g 20 min, ELISA, mean ± SD n = 3",25 ± 13%
same,PMB-content of filtrates compared with a PMB-solution without plasma,"plasma proteins [2]; membranes with smaller pores than 100 kDa MMCO (10, 30, 50 kDa)",< 10%
same,ENC50 (endotoxin neutralizing concentration),LPS from E. coli,381 ng/mL and < 400 ng/mL
